{"data": "Experimental data from different studies", "target": "Insulin-like growth factor 1 receptor (IGF1R, Homo sapiens, UniProt P08069)", "note": "Protocols differ between the studies behind these lines."}
{"SMILES": "C[C@@H]1CN(c2ccc3ncc(-c4ccc5[nH]nc(C6CC6)c5c4)n3n2)C[C@H](C)O1", "effect on": "binding", "technique": "competition with immobilised ligand", "tested at": "50 nM", "remaining binding": "99%"}
{"SMILES": "CC1CCCN1c1nccc(-c2cnn3ncccc23)n1 (stereo not shown)", "effect on": "binding", "tested at": "1 µM", "remaining binding": "96%"}
{"SMILES": "O=C(NCCCN1CCOCC1)c1ccc(Nc2ncc(Cl)c(-c3ccc(Cl)s3)n2)cc1", "effect on": "binding", "technique": "competition with immobilised ligand", "tested at": "1 µM", "remaining binding": "44%"}
{"SMILES": "O=C(NCC1CCOCC1)c1n[nH]cc1NC(=O)c1c(F)cccc1F", "effect on": "binding", "technique": "competition with immobilised ligand", "tested at": "1 µM", "remaining binding": "96%"}
{"SMILES": "COc1ccc2c(c1)O[C@@H](c1ccc(OC)c(OC)c1)C[C@H]2NC(=O)C1(c2ccc3c(c2)OC(F)(F)O3)CC1", "effect on": "cell-free assay", "technique": "competition with immobilised ligand", "tested at": "1 µM", "remaining binding": "90%"}
{"SMILES": "c1cnn2ncc(-c3ccnc(N4CCC45COC5)n3)c2c1", "effect on": "binding", "tested at": "1 µM", "remaining binding": "97%"}
{"SMILES": "O=C(O)c1cc(-c2ccc(C3CCNCC3)cc2)c2ccc(-c3ccc(C(F)(F)F)cc3)cc2c1", "effect on": "cell-free assay", "technique": "competition with immobilised ligand", "tested at": "1 µM", "remaining binding": "95%"}
{"SMILES": "CN(CCCC(F)(F)F)c1nccc(-c2cnn3ncccc23)n1", "effect on": "binding", "tested at": "1 µM", "remaining binding": "100%"}
{"SMILES": "O=C(NCCCN1CCOCC1)c1ccc(Nc2nccc(-c3cc4ccccc4s3)n2)cc1", "effect on": "binding", "technique": "competition with immobilised ligand", "tested at": "1 µM", "remaining binding": "100%"}
{"SMILES": "Cc1cc(NC(=O)c2cccc(S(F)(F)(F)(F)F)c2)cc(-n2ccn3nc(-c4cccnc4)cc23)c1", "effect on": "cell-free assay", "technique": "competition with immobilised ligand", "tested at": "1 µM", "remaining binding": "100%"}
{"SMILES": "O=C(c1ccc(Nc2ncc(Cl)c(-c3cc4ccccc4s3)n2)cc1)N1CCC(N2CCCC2)CC1", "effect on": "binding", "technique": "competition with immobilised ligand", "tested at": "1 µM", "remaining binding": "40%"}
{"SMILES": "Nc1ncc2c(n1)-c1c([nH]c3ccc(C#CC4CC4)cc13)CCCC2", "effect on": "binding", "technique": "competition with immobilised ligand", "tested at": "1 µM", "remaining binding": "100%"}
{"SMILES": "CN(C)c1ncc(F)c(-c2cnn3ncccc23)n1", "effect on": "binding", "tested at": "1 µM", "remaining binding": "100%"}
{"SMILES": "CC(C)CC(=O)N1CCc2nc(-c3ccc(Br)cc3)nc(N(C)Cc3ccccc3)c2C1", "effect on": "cell-free assay", "technique": "competition with immobilised ligand", "tested at": "0.1 µM", "remaining binding": "83%"}
{"SMILES": "COc1cnc(Nc2cccc(S(N)(=O)=O)c2)nc1N1CCN(c2ccccc2)CC1", "effect on": "binding", "technique": "competition with immobilised ligand", "tested at": "1 µM", "remaining binding": "100%"}
{"SMILES": "N#Cc1ccccc1CSc1nnc2c(n1)[nH]c1ccccc12", "effect on": "binding", "technique": "competition with immobilised ligand", "tested at": "10 µM", "remaining binding": "91%"}
{"SMILES": "CCS(=O)(=O)c1cc2cc(C[C@](O)(CC(C)(C)c3ccc(F)cc3C(N)=O)C(F)(F)F)[nH]c2cn1", "effect on": "cell-free assay", "technique": "competition with immobilised ligand", "tested at": "1 µM", "remaining binding": "100%"}
{"SMILES": "c1cncc(-c2cccc(Nc3nccc(NC4CCCCC4)n3)c2)c1", "effect on": "binding", "technique": "competition with immobilised ligand", "tested at": "10 µM", "remaining binding": "67%"}
{"SMILES": "C[C@@H](c1ccc(-n2cnc3c(N)ncnc32)cc1)N1CCc2nn(C)c(Cc3ccccc3)c2C1=O", "effect on": "binding", "technique": "competition with immobilised ligand", "tested at": "0.1 µM", "remaining binding": "38%"}
{"SMILES": "CC(C)(C)c1ccc(-c2nc(CBr)nn2-c2cccc(O)c2)cc1", "effect on": "cell-free assay", "technique": "competition with immobilised ligand", "tested at": "10 µM", "remaining binding": "95%"}
{"SMILES": "N[C@@H]1CCN(c2nccc(-c3cnn4ncccc34)n2)C1", "effect on": "binding", "tested at": "1 µM", "remaining binding": "99%"}
{"SMILES": "O=C1NC(c2ccccn2)Sc2ccccc21 (stereo not shown)", "effect on": "cell-free assay", "technique": "competition with immobilised ligand", "tested at": "1 µM", "remaining binding": "80%"}
{"SMILES": "C[C@H]1CCN(c2nccc(-c3cnn4ncccc34)n2)C1", "effect on": "binding", "tested at": "1 µM", "remaining binding": "90%"}
{"SMILES": "CN1CCN(c2cnc3c(C4CCN(C(=O)c5ccc(OC(F)(F)F)cc5N)CC4)ncnc3c2)CC1", "effect on": "cell-free assay", "technique": "competition with immobilised ligand", "tested at": "1 µM", "remaining binding": "100%"}
{"SMILES": "COc1cnc(Nc2cccc(S(N)(=O)=O)c2)nc1N1CCN(c2ccccc2)C(=O)C1", "effect on": "binding", "technique": "competition with immobilised ligand", "tested at": "1 µM", "remaining binding": "100%"}
